According to article PMC5901702 (Journal of biomolecular screening, 2012):

What was measured:
rat IDE [1] = target: T1, rat IDE (Rattus norvegicus, UniProt P35559); experiment: Thermal melt; assay type: binding; conditions: 100 µM compound; rat IDE 0.5 µM; 28 to 70 °C
T1 sequence (P35559 1-1019): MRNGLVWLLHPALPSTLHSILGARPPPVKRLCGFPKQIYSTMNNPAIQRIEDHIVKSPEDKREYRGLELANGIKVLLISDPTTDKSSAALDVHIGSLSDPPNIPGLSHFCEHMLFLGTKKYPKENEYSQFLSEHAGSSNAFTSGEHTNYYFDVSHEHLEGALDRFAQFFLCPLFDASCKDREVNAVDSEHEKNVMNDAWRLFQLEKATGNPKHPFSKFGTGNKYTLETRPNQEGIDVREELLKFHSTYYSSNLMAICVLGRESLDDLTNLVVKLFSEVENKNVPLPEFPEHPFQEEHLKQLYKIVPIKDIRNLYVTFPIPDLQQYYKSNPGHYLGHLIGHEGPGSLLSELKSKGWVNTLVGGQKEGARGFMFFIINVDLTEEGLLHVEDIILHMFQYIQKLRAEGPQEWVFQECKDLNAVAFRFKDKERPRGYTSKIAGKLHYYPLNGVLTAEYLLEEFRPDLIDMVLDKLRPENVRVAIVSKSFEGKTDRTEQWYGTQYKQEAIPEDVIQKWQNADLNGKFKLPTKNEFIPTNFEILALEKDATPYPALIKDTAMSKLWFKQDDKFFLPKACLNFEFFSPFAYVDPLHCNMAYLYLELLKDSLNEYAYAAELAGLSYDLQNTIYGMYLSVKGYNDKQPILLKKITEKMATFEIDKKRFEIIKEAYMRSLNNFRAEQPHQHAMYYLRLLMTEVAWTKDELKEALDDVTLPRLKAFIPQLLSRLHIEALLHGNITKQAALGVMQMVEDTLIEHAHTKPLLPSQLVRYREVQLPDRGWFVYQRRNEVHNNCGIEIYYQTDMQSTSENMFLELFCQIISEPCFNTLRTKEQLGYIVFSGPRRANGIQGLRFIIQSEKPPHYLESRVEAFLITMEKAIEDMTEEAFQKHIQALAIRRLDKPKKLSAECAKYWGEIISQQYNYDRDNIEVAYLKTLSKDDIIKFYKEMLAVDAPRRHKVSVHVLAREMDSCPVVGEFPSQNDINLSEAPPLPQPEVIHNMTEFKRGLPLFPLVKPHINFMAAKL
Procedure, shortened: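 Thermal shift: recombinant rat IDE (0.5 µM) with 5× SYPRO Orange in 0.1 M KPi pH 7.6, plus DMSO or compound (100 µM). Samples were held 60 min in the dark at room temperature under mineral oil, then heated 28–70 °C in 1–3 °C steps. Fluorescence was read at 465/590 nm. Tm came from a four-parameter variable-slope sigmoidal fit.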

rat IDE [2] = target: T1, rat IDE; experiment: ATP effect on rat IDE activity and activators; assay type: biochemical; conditions: Tris/BSA, 1 mM ATP
Procedure, shortened: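 Rat IDE (87.7 nM) with 50 µM a-factor–based internally quenched fluorogenic substrate in 50 mM Tris pH 7.5 containing BSA and 1 mM ATP. Compounds were used at optimal levels taken from Tris/BSA dose-response curves. ATP titration (0–10 mM) was also run in 0.1 M KPi pH 7.6 or Tris/BSA. Activity is % of water- or DMSO-treated control, n = 4.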

| SMILES | shift in thermal melting profile (Tm) of IDE (rat IDE [1]) | activation over the ATP-only condition (rat IDE [2]; compound 125 µM) | % activity relative to ATP-only condition (rat IDE [2]; compound 500 µM) |
| --- | --- | --- | --- |
| O=S(=O)(O)c1cc(O)c2c(O)c(N=Nc3cccc4ccccc34)c(S(=O)(=O)O)cc2c1 [Compound 3] | substantial shift in the melting profile | approximately 25% |  |
| Nc1nc(SCc2ccccc2Cl)cc(C(=O)O)n1 [Compound 5] |  |  | > 250% |
